Measured values as given in ChEMBL document CHEMBL1212900, “Falcipain inhibitors: optimization studies of the 2-pyrimidinecarbonitrile lead series” (J Med Chem, 2010).

Legend:
[1] = Inhibition of Plasmodium falciparum falcipain-2 expressed in Escherichia coli
Method in brief: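 Recombinant E. coli-expressed, refolded enzyme at 0.25 nM in 100 mM sodium acetate pH 5.5, 500 μM CHAPS, 10 mM DTT, DMSO ≤1%. Substrate H-D-Val-Leu-Arg-AFC at 30 μM final. Inhibitor dilutions mixed with substrate, enzyme added last; fluorescence followed 1 h at room temperature. IC50 from percent activity versus concentration.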

[2] = Inhibition of Plasmodium falciparum falcipain-3 expressed in Escherichia coli
Method in brief: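 Refolded recombinant enzyme from E. coli, 2 nM, in 100 mM sodium acetate pH 5.5 with 500 μM CHAPS and 10 mM DTT, DMSO up to 1%. H-D-Val-Leu-Arg-AFC at 150 μM final. Reaction started by enzyme addition; fluorescence monitored 1 h at room temperature. IC50 derived from percent activity plotted against inhibitor concentration.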

Compound | IC50 [1] | IC50 [2]
CC(C)CN(NC(=O)c1cnc2ccccc2c1)c1nc(C#N)ncc1Cl | 1 nM | 126 nM
Cc1ccc2[nH]c(C(=O)NN(CC(C)C)c3nc(C#N)ncc3Br)cc2c1 | 33 nM | 1530 nM
CC(C)CN(NC(=O)OC(C)(C)C)c1cccc(C#N)n1 | 609 nM | > 10000 nM
CC(C)CN(NC(=O)OC(C)(C)C)c1cncc(C#N)n1 | 59 nM | 1670 nM
CC(C)CN(NC(=O)OC(C)(C)C)c1nc(Cl)ncc1C#N | 4530 nM | –
CC(C)CN(NC(=O)OC(C)(C)C)c1ncc(C#N)c(Cl)n1 | 64 nM | 990 nM
CC(C)CN(NC(=O)OC(C)(C)C)c1cc(C#N)ncn1 | > 10000 nM | > 10000 nM
CC(C)CN(NC(=O)OC(C)(C)C)c1nccc(C#N)n1 | 196 nM | 3570 nM
COc1nc(C#N)nc(N(CC(C)C)NC(=O)OC(C)(C)C)n1 | 12 nM | 204 nM
CC(C)CN(NC(=O)OC(C)(C)C)c1ccnc(C#N)n1 | 60 nM | 870 nM
CC(C)CN(NC(=O)OC(C)(C)C)c1nc(C#N)ncc1F | 24 nM | 583 nM
CC(C)CN(NC(=O)OC(C)(C)C)c1nc(C#N)ncc1Br | 3 nM | 92 nM
CC(C)CN(NC(=O)OC(C)(C)C)c1nc(C#N)ncc1Cl | 9 nM | 144 nM
CC(C)CN(NC(=O)OC(C)(C)C)c1nc(C#N)ncc1[N+](=O)[O-] | 2 nM | 26 nM
CC(C)CN(NC(=O)c1ccc2ccccc2c1)c1nc(C#N)ncc1Br | 65 nM | 645 nM
Cc1cnc(C#N)nc1N(CC(C)C)NC(=O)OC(C)(C)C | 40 nM | 1150 nM
CC(C)CN(NC(=O)OC(C)(C)C)c1nc(C#N)ncc1C(F)(F)F | 3 nM | 66 nM
CC(C)CN(NC(=O)OC(C)(C)C)c1nc(C#N)ncc1NCc1ccccc1 | 616 nM | 2070 nM
CC(C)CN(NC(=O)OC(C)(C)C)c1nc(C#N)ncc1C#Cc1ccc(C(F)(F)F)cc1 | 102 nM | 5330 nM
COc1cnc(C#N)nc1N(CC(C)C)NC(=O)OC(C)(C)C | 79 nM | 2390 nM
CC(C)CN(NC(=O)c1ccc2nccnc2c1)c1nc(C#N)ncc1Br | 66 nM | 1440 nM

Compound | IC50 [1] | IC50 [2]
CC(C)CN(NC(=O)c1ccc2ccccc2n1)c1nc(C#N)ncc1Cl | 6 nM | 254 nM
CC(C)CN(NC(=O)c1nccc2ccccc12)c1nc(C#N)ncc1Cl | 7 nM | 197 nM
CC(C)CN(NC(=O)c1cc2ccccc2cn1)c1nc(C#N)ncc1Cl | 7 nM | 333 nM
COCc1cnc(C#N)nc1N(CC(C)C)NC(=O)OC(C)(C)C | 8400 nM | > 10000 nM
CC(C)CN(NC(=O)OC(C)(C)C)c1nc(Cl)ncc1[N+](=O)[O-] | > 25000 nM | > 25000 nM
CC(C)(C)OC(=O)NN(CC1CC1)c1nc(C#N)ncc1Br | 7 nM | 413 nM
CC(C)(C)OC(=O)NN(CC1CCC1)c1nc(C#N)ncc1Br | 3 nM | 62 nM
CC(C)(C)OC(=O)NN(CC1CCCC1)c1nc(C#N)ncc1Br | 1 nM | 10 nM
CC(C)(C)OC(=O)NN(CC1CCCCC1)c1nc(C#N)ncc1Br | 24 nM | 146 nM
CC(C)CN(NC(=O)c1ccnc2ccccc12)c1nc(C#N)ncc1Cl | 1 nM | 44 nM
CC(C)CN(NC(=O)c1cc2ccccc2o1)c1nc(C#N)ncc1Br | 65 nM | 563 nM
Cc1c(C(=O)NN(CC(C)C)c2nc(C#N)ncc2Br)oc2ccccc12 | 223 nM | 1430 nM
COc1ccc2oc(C(=O)NN(CC(C)C)c3nc(C#N)ncc3Br)cc2c1 | 183 nM | 1240 nM
COc1cccc2cc(C(=O)NN(CC(C)C)c3nc(C#N)ncc3Br)oc12 | 46 nM | 399 nM
CC1(CN(NC(=O)OC(C)(C)C)c2nc(C#N)ncc2Br)CCCCC1 | 25 nM | 121 nM
CC(C)(C)OC(=O)NN(CCC1CCCCC1)c1nc(C#N)ncc1Br | 257 nM | 860 nM
CC(C)(C)OC(=O)NN(CCC1CCCC1)c1nc(C#N)ncc1Br | 64 nM | 504 nM
CC(C)(C)OC(=O)NN(Cc1ccccc1)c1nc(C#N)ncc1Br | 17 nM | 347 nM
CC(C)(C)OC(=O)NN(CCc1ccccc1)c1nc(C#N)ncc1Br | 93 nM | 557 nM
CC(C)CN(NC(=O)c1ccc2occc2c1)c1nc(C#N)ncc1Br | 0.7 nM | 69 nM
CC(C)CN(NC(=O)c1cc2ccccc2s1)c1nc(C#N)ncc1Br | 241 nM | 365 nM

Compound | IC50 [1] | IC50 [2]
Cc1ccc2sc(C(=O)NN(CC(C)C)c3nc(C#N)ncc3Br)cc2c1 | 6 nM | 748 nM
CC(C)CN(NC(=O)c1ccc2sccc2c1)c1nc(C#N)ncc1Br | 1 nM | 154 nM
CC(C)CN(NC(=O)c1cc2ccccc2[nH]1)c1nc(C#N)ncc1Br | 15 nM | 641 nM
CC(C)(C)OC(=O)NN(CC1CC=CC1)c1nc(C#N)ncc1Br | 2 nM | 35 nM
CC(C)(C)OC(=O)NN(CC1CC=CCC1)c1nc(C#N)ncc1Br (configuration not stated) | 2 nM | 41 nM
CC(C)(C)OC(=O)NN(CCC1C=CCC1)c1nc(C#N)ncc1Br (configuration not stated) | 12 nM | 311 nM
CC(C)(C)OC(=O)NN(c1nc(C#N)ncc1Br)C1CCC1 | 13 nM | 297 nM
CC(C)(C)OC(=O)NN(c1nc(C#N)ncc1Br)C1CCCC1 | 9 nM | 56 nM
CC(C)(C)OC(=O)NN(c1nc(C#N)ncc1Br)C1CCCCC1 | 1 nM | 8 nM
CC(C)CN(NC(=O)c1cc2cc(OCc3ccccc3)ccc2[nH]1)c1nc(C#N)ncc1Br | 103 nM | 4650 nM
Cc1c(C(=O)NN(CC(C)C)c2nc(C#N)ncc2Br)n(C)c2ccccc12 | 4 nM | 311 nM
CC(C)CN(NC(=O)c1cccc2cc[nH]c12)c1nc(C#N)ncc1Br | 3 nM | 342 nM
CC(C)CN(NC(=O)c1onc2ccccc12)c1nc(C#N)ncc1Br | 604 nM | > 10000 nM
CC(C)(C)OC(=O)NN(c1nc(C#N)ncc1Br)C1CCCC1(C)C (configuration not stated) | 34 nM | 447 nM
CC1CCC(N(NC(=O)OC(C)(C)C)c2nc(C#N)ncc2Br)C1 (configuration not stated) | 3 nM | 53 nM
CC(C)(C)OC(=O)NN(c1nc(C#N)ncc1Br)C1CC=CC1 | 2 nM | 21 nM
CC(C)(C)OC(=O)NN(CC1CCCO1)c1nc(C#N)ncc1Br (configuration not stated) | 14 nM | 112 nM
CC(C)CN(NC(=O)c1nc2ccccc2s1)c1nc(C#N)ncc1Cl | 2 nM | 112 nM
CC(C)CN(NC(=O)c1ccc2[nH]cnc2c1)c1nc(C#N)ncc1Cl | 0.5 nM | 93 nM
Cc1nc2cc(C(=O)NN(CC(C)C)c3nc(C#N)ncc3Br)ccc2[nH]1 | 0.2 nM | 27 nM
CC(C)CN(NC(=O)c1ccc2[nH]nnc2c1)c1nc(C#N)ncc1Br | 0.2 nM | 40 nM

Compound | IC50 [1] | IC50 [2]
Cc1c(C(=O)NN(CC(C)C)c2nc(C#N)ncc2Br)oc2cccnc12 | 2 nM | 73 nM
CC1OCCC1N(NC(=O)OC(C)(C)C)c1nc(C#N)ncc1Br (configuration not stated) | 7 nM | 98 nM
CC(C)(C)OC(=O)NN(CC1CCOCC1)c1nc(C#N)ncc1Br | 8 nM | 85 nM
CC(C)(C)OC(=O)NN(Cc1ccco1)c1nc(C#N)ncc1Br | 8 nM | 140 nM
CC(C)(C)OC(=O)NN(Cc1ccoc1)c1nc(C#N)ncc1Br | 60 nM | 183 nM
CC(C)(C)OC(=O)NN(c1nc(C#N)ncc1Br)C1CCOCC1 | 2 nM | 28 nM
CC(C)CN(NC(=O)c1cccc2c1Cc1ccccc1-2)c1nc(C#N)ncc1Br | 4 nM | 329 nM
CC(C)CN(NC(=O)c1cccc2c1-c1ccccc1C2=O)c1nc(C#N)ncc1Br | 2 nM | 67 nM
CC(C)CN(NC(=O)c1cccc2c1C(=O)c1ccccc1-2)c1nc(C#N)ncc1Br | 25 nM | 831 nM
CC(C)CN(NC(=O)c1ccc(-c2ccccc2)cc1)c1nc(C#N)ncc1Br | 28 nM | 1460 nM
CC(C)(C)OC(=O)NN(c1nc(C#N)ncc1Br)C1CCN(C(=O)OCc2ccccc2)CC1 | 2 nM | 38 nM
CC(C)(C)OC(=O)NN(c1nc(C#N)ncc1Br)C1CCN(C(=O)OC(C)(C)C)CC1 | 26 nM | 135 nM
CC(C)N1CCC(N(NC(=O)OC(C)(C)C)c2nc(C#N)ncc2Br)CC1 | 902 nM | 5240 nM
CC(=O)N1CCC(N(NC(=O)OC(C)(C)C)c2nc(C#N)ncc2Br)CC1 | < 0.5 nM | 33 nM
CC(=O)N[C@H]1CC[C@H](N(NC(=O)OC(C)(C)C)c2nc(C#N)ncc2Br)CC1 | 7 nM | 67 nM
CC(C)CN(NC(=O)c1ccc(C(=O)c2ccccc2)cc1)c1nc(C#N)ncc1Br | 3 nM | 115 nM
CC(C)CN(NC(=O)c1ccc(Oc2ccccc2)cc1)c1nc(C#N)ncc1Br | 8 nM | 896 nM
CC(C)CN(NC(=O)c1cccc(Oc2ccccc2)c1)c1nc(C#N)ncc1Br | 4 nM | 116 nM
CC(C)CN(NC(=O)c1ccccc1Oc1ccccc1)c1nc(C#N)ncc1Br | 5 nM | 66 nM
CC(C)CN(NC(=O)c1cccc(-c2ccccc2)c1)c1nc(C#N)ncc1Br | 1 nM | 37 nM
CC(C)CN(NC(=O)c1ccc(Cc2ccccc2)cc1)c1nc(C#N)ncc1Cl | 18 nM | 962 nM
